Reference: ChEMBL document CHEMBL1123985, “Oral absorption of cephalosporin antibiotics. 1. Synthesis, biological properties, and oral bioavailability of 7-(arylacetamido)-3-chloro cephalosporins in animals” (J Med Chem, 1988)
Converted amounts (≈) assume the structure as drawn.

Tests used:
[1] = tested on: Staphylococcus aureus; experiment: Minimum inhibitory concentration against X1.1 strain of Staphylococcus aureus; assay type: functional
[2] = tested on: Streptococcus pyogenes; experiment: Minimum inhibitory concentration against C203 strain of Streptococcus pyogenes
[3] = tested on: Staphylococcus aureus; experiment: Minimum inhibitory concentration against S13E strain of Staphylococcus aureus; assay type: functional
[4] = tested on: Staphylococcus epidermidis; experiment: Minimum inhibitory concentration against 222 strain of Staphylococcus epidermidis; assay type: functional
[5] = tested on: Streptococcus pyogenes; experiment: Minimum inhibitory concentration against Streptococcus pyogenes C203; assay type: functional
[6] = tested on: Salmonella; experiment: Minimum inhibitory concentration against X514 strain of Salmonella; assay type: functional
[7] = tested on: Staphylococcus aureus; experiment: Minimum inhibitory concentration against 3055 strain of Staphylococcus aureus
[8] = Minimum inhibitory concentration against N9 strain of Shigella sonnei; assay type: functional
[9] = tested on: Klebsiella aerogenes; experiment: Minimum inhibitory concentration against EB17 strain of Enterobacter aerogenes; assay type: functional
[10] = tested on: Streptococcus pneumoniae; experiment: Minimum inhibitory concentration against park strain of Streptococcus pneumoniae
[11] = tested on: Escherichia coli; experiment: Minimum inhibitory concentration against EC14 strain Escherichia coli; assay type: functional
[12] = tested on: Klebsiella pneumoniae; experiment: Minimum inhibitory concentration against X68 strain of Klebsiella pneumoniae; assay type: functional
[13] = tested on: Streptococcus pneumoniae; experiment: Minimum inhibitory concentration against Park strain of Streptococcus pneumoniae
[14] = tested on: Staphylococcus aureus; experiment: Minimum inhibitory concentration against V41 strain of Staphylococcus aureus; assay type: functional
[15] = Minimum inhibitory concentration against res 76 strain of Haemophilus influenzae; assay type: functional
[16] = Minimum inhibitory concentration against sens CL strain of Haemophilus influenzae; assay type: functional
[17] = tested on: Staphylococcus epidermidis; experiment: Minimum inhibitory concentration against Epil strain of Staphylococcus epidermidis; assay type: functional
[18] = Oral bioavailability in mouse; assay type: ADME, organism-based; settings: in vivo
Procedure, shortened: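 Male Cox mice given water and liquid diet overnight; 20 mg/kg in saline (2 mg/mL) sc or orally; urine from collection cages plus bladder contents over 2 h; activity by agar well assay with Bacillus subtilis ATCC 6633. Bioavailability from percent dose excreted in urine after oral vs parenteral dosing.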

[19] = tested on: Streptococcus pyogenes; experiment: Minimum inhibitory concentration against C203 strain of Streptococcus pyogenes; remark: listed apart in the source

MIC [19]	SMILES	MIC [1]	MIC [2]	MIC [3]	MIC [4]	MIC [5]	MIC [6]	MIC [7]	MIC [8]	MIC [9]	MIC [10]	MIC [11]	MIC [12]	MIC [13]	MIC [14]	MIC [15]	MIC [16]	MIC [17]	bioavailability [18]
	O=C(Cc1csc2ccc(Cl)cc12)N[C@@H]1C(=O)N2C(C(=O)O)=C(Cl)CS[C@H]12	0.03 µg/mL (≈ 0.0677 µM)	0.03 µg/mL (≈ 0.0677 µM)	2 µg/mL (≈ 4.51 µM)	0.125 µg/mL (≈ 0.282 µM)	0.015 µg/mL (≈ 0.0338 µM)	128 µg/mL (≈ 289 µM)	0.06 µg/mL (≈ 0.135 µM)	128 µg/mL (≈ 289 µM)	128 µg/mL (≈ 289 µM)	0.02 µg/mL (≈ 0.0451 µM)	64 µg/mL (≈ 144 µM)	128 µg/mL (≈ 289 µM)	0.015 µg/mL (≈ 0.0338 µM)	2 µg/mL (≈ 4.51 µM)	0.25 µg/mL (≈ 0.564 µM)	1 µg/mL (≈ 2.26 µM)	0.5 µg/mL (≈ 1.13 µM)	
	O=C(Cc1ccsc1)N[C@@H]1C(=O)N2C(C(=O)O)=C(Cl)CS[C@H]12	0.5 µg/mL (≈ 1.39 µM)		16 µg/mL (≈ 44.6 µM)	1 µg/mL (≈ 2.79 µM)	0.125 µg/mL (≈ 0.348 µM)	1 µg/mL (≈ 2.79 µM)		32 µg/mL (≈ 89.2 µM)	> 128 µg/mL		8 µg/mL (≈ 22.3 µM)	2 µg/mL (≈ 5.57 µM)	0.125 µg/mL (≈ 0.348 µM)	8 µg/mL (≈ 22.3 µM)	1 µg/mL (≈ 2.79 µM)	1 µg/mL (≈ 2.79 µM)	4 µg/mL (≈ 11.1 µM)	47%
	COC1=C(C(=O)O)N2C(=O)[C@@H](NC(=O)Cc3csc(N)n3)[C@H]2SC1	8 µg/mL (≈ 21.6 µM)		> 128 µg/mL	32 µg/mL (≈ 86.4 µM)	0.5 µg/mL (≈ 1.35 µM)	2 µg/mL (≈ 5.4 µM)		32 µg/mL (≈ 86.4 µM)	32 µg/mL (≈ 86.4 µM)		8 µg/mL (≈ 21.6 µM)	8 µg/mL (≈ 21.6 µM)	2 µg/mL (≈ 5.4 µM)	32 µg/mL (≈ 86.4 µM)	8 µg/mL (≈ 21.6 µM)	8 µg/mL (≈ 21.6 µM)	128 µg/mL (≈ 346 µM)	< 5%
	COC1=C(C(=O)O)N2C(=O)[C@@H](NC(=O)COc3ccccc3)[C@H]2SC1	2 µg/mL (≈ 5.49 µM)		16 µg/mL (≈ 43.9 µM)	2 µg/mL (≈ 5.49 µM)	1 µg/mL (≈ 2.74 µM)	> 128 µg/mL		> 128 µg/mL	> 128 µg/mL		> 128 µg/mL	> 128 µg/mL	1 µg/mL (≈ 2.74 µM)	32 µg/mL (≈ 87.8 µM)	4 µg/mL (≈ 11 µM)	4 µg/mL (≈ 11 µM)	8 µg/mL (≈ 22 µM)	14%
	O=C(Cc1ccc(O)cc1)N[C@@H]1C(=O)N2C(C(=O)O)=C(Cl)CS[C@H]12	2 µg/mL (≈ 5.42 µM)		128 µg/mL (≈ 347 µM)	2 µg/mL (≈ 5.42 µM)	0.125 µg/mL (≈ 0.339 µM)	8 µg/mL (≈ 21.7 µM)		128 µg/mL (≈ 347 µM)	> 128 µg/mL		32 µg/mL (≈ 86.8 µM)	8 µg/mL (≈ 21.7 µM)	0.25 µg/mL (≈ 0.678 µM)	16 µg/mL (≈ 43.4 µM)	2 µg/mL (≈ 5.42 µM)	2 µg/mL (≈ 5.42 µM)	8 µg/mL (≈ 21.7 µM)	14%
	O=C(Cc1csc(Cl)n1)N[C@@H]1C(=O)N2C(C(=O)O)=C(Cl)CS[C@H]12						8 µg/mL (≈ 20.3 µM)		64 µg/mL (≈ 162 µM)	> 128 µg/mL				0.5 µg/mL (≈ 1.27 µM)					56%
	C=CC1=C(C(=O)O)N2C(=O)[C@@H](NC(=O)COc3ccccc3)[C@H]2SC1	0.25 µg/mL (≈ 0.694 µM)	0.125 µg/mL (≈ 0.347 µM)	16 µg/mL (≈ 44.4 µM)	0.5 µg/mL (≈ 1.39 µM)	0.125 µg/mL (≈ 0.347 µM)	> 128 µg/mL	0.25 µg/mL (≈ 0.694 µM)	> 128 µg/mL	> 128 µg/mL	0.25 µg/mL (≈ 0.694 µM)	> 128 µg/mL	> 128 µg/mL	0.125 µg/mL (≈ 0.347 µM)	16 µg/mL (≈ 44.4 µM)	1 µg/mL (≈ 2.77 µM)	4 µg/mL (≈ 11.1 µM)	8 µg/mL (≈ 22.2 µM)	36%
	COCC1=C(C(=O)O)N2C(=O)[C@@H](NC(=O)COc3ccccc3)[C@H]2SC1	0.25 µg/mL (≈ 0.661 µM)		32 µg/mL (≈ 84.6 µM)	0.25 µg/mL (≈ 0.661 µM)	0.06 µg/mL (≈ 0.159 µM)	> 128 µg/mL		> 128 µg/mL	> 128 µg/mL		> 128 µg/mL	> 128 µg/mL	0.125 µg/mL (≈ 0.33 µM)	0.5 µg/mL (≈ 1.32 µM)	2 µg/mL (≈ 5.29 µM)	2 µg/mL (≈ 5.29 µM)	0.5 µg/mL (≈ 1.32 µM)	19%
	O=C(COc1ccccc1)N[C@@H]1C(=O)N2C(C(=O)O)=CCS[C@H]12	0.5 µg/mL (≈ 1.5 µM)	0.25 µg/mL (≈ 0.748 µM)	16 µg/mL (≈ 47.9 µM)	0.5 µg/mL (≈ 1.5 µM)	0.5 µg/mL (≈ 1.5 µM)	> 128 µg/mL	0.5 µg/mL (≈ 1.5 µM)	> 128 µg/mL	> 128 µg/mL	0.25 µg/mL (≈ 0.748 µM)	32 µg/mL (≈ 95.7 µM)	> 128 µg/mL	1 µg/mL (≈ 2.99 µM)	16 µg/mL (≈ 47.9 µM)	8 µg/mL (≈ 23.9 µM)	32 µg/mL (≈ 95.7 µM)	2 µg/mL (≈ 5.98 µM)	22%
	C=CC1=C(C(=O)O)N2C(=O)[C@@H](NC(=O)Cc3csc(N)n3)[C@H]2SC1	1 µg/mL (≈ 2.73 µM)		16 µg/mL (≈ 43.7 µM)	1 µg/mL (≈ 2.73 µM)	0.125 µg/mL (≈ 0.341 µM)	2 µg/mL (≈ 5.46 µM)			128 µg/mL (≈ 349 µM)		4 µg/mL (≈ 10.9 µM)	2 µg/mL (≈ 5.46 µM)	0.5 µg/mL (≈ 1.36 µM)	8 µg/mL (≈ 21.8 µM)	2 µg/mL (≈ 5.46 µM)	4 µg/mL (≈ 10.9 µM)	8 µg/mL (≈ 21.8 µM)	25%
	Cc1nc(CC(=O)N[C@@H]2C(=O)N3C(C(=O)O)=C(Cl)CS[C@H]23)cs1						4 µg/mL (≈ 10.7 µM)		64 µg/mL (≈ 171 µM)	> 128 µg/mL				1 µg/mL (≈ 2.67 µM)					66%
	O=C(COc1ccc(O)cc1)N[C@@H]1C(=O)N2C(C(=O)O)=C(Cl)CS[C@H]12	0.5 µg/mL (≈ 1.3 µM)		128 µg/mL (≈ 333 µM)	1 µg/mL (≈ 2.6 µM)	0.06 µg/mL (≈ 0.156 µM)	64 µg/mL (≈ 166 µM)		64 µg/mL (≈ 166 µM)	> 128 µg/mL		64 µg/mL (≈ 166 µM)	> 128 µg/mL	0.125 µg/mL (≈ 0.325 µM)	128 µg/mL (≈ 333 µM)	1 µg/mL (≈ 2.6 µM)	2 µg/mL (≈ 5.2 µM)	16 µg/mL (≈ 41.6 µM)	21%
	O=C(Cc1ccccc1)N[C@@H]1C(=O)N2C(C(=O)O)=CCS[C@H]12	1 µg/mL (≈ 3.14 µM)	0.25 µg/mL (≈ 0.785 µM)	32 µg/mL (≈ 101 µM)	1 µg/mL (≈ 3.14 µM)	0.25 µg/mL (≈ 0.785 µM)	8 µg/mL (≈ 25.1 µM)	1 µg/mL (≈ 3.14 µM)	64 µg/mL (≈ 201 µM)	64 µg/mL (≈ 201 µM)	1 µg/mL (≈ 3.14 µM)	8 µg/mL (≈ 25.1 µM)	4 µg/mL (≈ 12.6 µM)	1 µg/mL (≈ 3.14 µM)	16 µg/mL (≈ 50.3 µM)	1 µg/mL (≈ 3.14 µM)	4 µg/mL (≈ 12.6 µM)	4 µg/mL (≈ 12.6 µM)	12%
0.5 µg/mL (≈ 1.44 µM)	CC1=C(C(=O)O)N2C(=O)[C@@H](NC(=O)[C@H](N)c3ccccc3)[C@H]2SC1 [CEPHALEXIN ANHYDROUS]							1 µg/mL (≈ 2.88 µM)			4 µg/mL (≈ 11.5 µM)								
